Source: ChEMBL document CHEMBL4334439, “Discovery, Optimization, and Target Identification of Novel Potent Broad-Spectrum Antiviral Inhibitors” (J Med Chem, 2019)
Calls of active or inactive are those of the source. The calls are words filed in the database; no cut-off is given here.

Tests used:
Hepatitis C virus [1] = test: Antiviral activity against EGFP-fused HCV JFH-1 harboring K78E/E2-G451R/NS3-M260K/NS5A-T462I mutation infected in human Huh7.5.1 cells assessed as reduction in viral RNA level after 2 days in presence of IFNalpha by qRT-PCR analysis; format: functional, organism-based; conditions: Hepacivirus hominis
In short: (§1)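 Huh7.5.1 cells at 1×10^4/well, grown overnight at 37 °C. HCVcc was mixed with serially diluted compound (top 30 or 6 μM), given alone or with the named drug, and added to the cells. Viral RNA was read by qRT-PCR after 2 days. EC50 is the concentration giving 50% RNA reduction.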

Hepatitis C virus [2] = test: Ratio of EC50 for antiviral activity against HCV infected in human Huh7.5.1 cells assessed as decrease in viral infection in presence of uridine to EC50 for antiviral activity against HCV infected in human Huh7.5.1 cells assessed as decrease in viral infection in absence of uridine; format: functional, Hepacivirus hominis
In short: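 HCV antiviral EC50 in Huh7.5.1 cells was measured with 0.5 mM uridine supplemented, and compared with the EC50 obtained without uridine.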

Homo sapiens = species: Homo sapiens; test: Binding affinity to C-terminal 6-His tagged recombinant human DHODH N-terminal domain delta29 mutant expressed in Escherichia coli BL21(DE3) assessed as reduction in pronase-mediated protein degradation incubated for 1 hr followed by pronase addition and measured after 15 mins by SDS-PAGE based Western blot analysis
In short: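 DARTS used Δ29 human DHODH with a C-terminal His6 tag, expressed in E. coli BL21(DE3) and purified on HisTrap then Superdex200. Protein at 20 μg/ml in TNC buffer (50 mM Tris pH 8.0, 50 mM NaCl, 10 mM CaCl2) was incubated 1 h at RT with compound or DMSO. Pronase followed, 15 min at 37 °C; protease-inhibitor quench; anti-DHODH western blot.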

[3] = biological target: T1, Ribose-phosphate pyrophosphokinase 1 (Homo sapiens) (UniProt P60891); test: Binding affinity to PRPS1 (unknown origin)
T1 sequence (whole entry): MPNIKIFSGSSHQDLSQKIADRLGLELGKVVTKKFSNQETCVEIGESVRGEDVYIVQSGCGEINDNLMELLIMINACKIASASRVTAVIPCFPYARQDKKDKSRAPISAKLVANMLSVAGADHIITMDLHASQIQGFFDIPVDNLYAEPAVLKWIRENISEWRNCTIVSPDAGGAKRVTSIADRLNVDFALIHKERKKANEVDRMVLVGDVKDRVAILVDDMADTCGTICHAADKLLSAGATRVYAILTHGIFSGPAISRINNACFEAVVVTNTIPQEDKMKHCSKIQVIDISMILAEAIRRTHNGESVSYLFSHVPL

[4] = system: Middle East respiratory syndrome-related coronavirus; test: Antiviral activity against MERS-CoV infected in human Caco2 cells assessed as inhibition of viral replication measured at 18 hrs post-infection by plaque formation assay; format: functional, organism-based; conditions: Caco-2, 18 h
[5] = Selectivity index, ratio of CC50 for HEK293T cells to EC50 for HIV pseudotyped virions infected in HEK293T cells; format: toxicity, cell-based; conditions: human, read-out: Ratio CC50/EC50
In short: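 HIV pseudovirus made from VSVG plus env-deficient pNL4-3.luc.R-E- in HEK293T cells and diluted to 0.2 ng p24/ml. Target HEK293T cells were given compound 15 min before infection and lysed 48 h post-infection. CC50 by 48 h WST-1 viability (OD450/OD630).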

Hepatitis C virus [6] = test: Antiviral activity against EGFP-fused HCV JFH-1 harboring K78E/E2-G451R/NS3-M260K/NS5A-T462I mutation infected in human Huh7.5.1 cells assessed as reduction in viral RNA level after 2 days in presence of boceprevir by qRT-PCR analysis; format: functional, organism-based; conditions: Hepacivirus hominis; in short: as §1
Hepatitis C virus [7] = test: Antiviral activity against EGFP-fused HCV JFH-1 harboring K78E/E2-G451R/NS3-M260K/NS5A-T462I mutation infected in human Huh7.5.1 cells assessed as combination index after 2 days in presence of IFNalpha by qRT-PCR analysis; format: functional, Hepacivirus hominis
In short: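 In HCVcc-infected Huh7.5.1 cells (1×10^4/well, overnight, 37 °C), compound was given at various concentrations alone or with the named approved antiviral. After 2 days HCV RNA was quantified by qRT-PCR to derive the combination index.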

[8] = Selectivity index, ratio of CC50 for human Huh7.5.1 cells to EC50 for DENV infected in human Huh7.5.1 cells; format: toxicity, cell-based; conditions: read-out: Ratio CC50/EC50
In short: (§2)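 SI from two assays. Antiviral: Huh7.5.1 cells infected with DENV II or ZIKV at MOI 0.1; viral RNA measured by qRT-PCR after 3 days; EC50 taken at 50% RNA reduction. Cytotoxicity: cells seeded at 1×10^4/well, given serially diluted compound for 48 h, then WST-1 absorbance (OD450/OD630) read for CC50.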

[9] = Selectivity index, ratio of CC50 for African green monkey Vero cells to EC50 for SFTSV infected in African green monkey Vero cells; format: toxicity; conditions: read-out: Ratio CC50/EC50
In short: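 Vero cells infected with SFTSV at MOI 0.01; virus titre measured 4 days after infection. The cytotoxicity arm used 1×10^4 cells/well with 48 h of serially diluted compound, then a WST-1 absorbance read (OD450/OD630) for CC50. SI is CC50/EC50.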

Huh7.5.1 = test: Antiviral activity against EGFP-fused HCV JFH-1 harboring K78E/E2-G451R/NS3-M260K/NS5A-T462I mutant infected in human Huh7.5.1 cells assessed as inhibition of viral entry at 0.01 uM preincubated for 2 hrs at 4 degC followed by virus/compound mixture wash-out and subsequent compound addition and measured up to 10 hrs at 37 degC; format: functional, cell-based
In short: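 Time-of-addition: Huh7.5.1 cells were bound with HCVcc at 4 °C for 2 h. Unbound virus was removed, cells were shifted to 37 °C (T = 0), and compound was added at different time points afterwards. Anti-CD81 antibody served as the entry-inhibitor control.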

Hepatitis C virus [10] = test: Antiviral activity against EGFP-fused HCV JFH-1 harboring K78E/E2-G451R/NS3-M260K/NS5A-T462I mutation infected in human Huh7.5.1 cells assessed as reduction in viral RNA level after 2 days in presence of sofosbuvir by qRT-PCR analysis; format: functional, organism-based; conditions: Hepacivirus hominis; in short: as §1
[11] = system: Respiratory syncytial virus; test: Antiviral activity against RSV infected in African green monkey Vero cells assessed as inhibition of viral replication measured after 5 to 7 days by plaque formation assay; format: functional, organism-based; conditions: human respiratory syncytial virus
In short: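 Vero cells at 2×10^4/well were cultured 18 h, then infected with RSV at 2000 TCID50/ml. Compound (0.01–20 µM) was added immediately. Viral amount was measured by plaque formation assay.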

[12] = Selectivity index, ratio of CC50 for human Caco2 cells to EC50 for MERS-CoV infected in human Caco2 cells; format: toxicity, cell-based; conditions: read-out: Ratio CC50/EC50
Hepatitis C virus [13] = test: Antiviral activity against EGFP-fused HCV JFH-1 harboring K78E/E2-G451R/NS3-M260K/NS5A-T462I mutation infected in human Huh7.5.1 cells assessed as reduction in viral RNA level after 2 days in presence of cyclosporin A by qRT-PCR analysis; format: functional, organism-based; conditions: Hepacivirus hominis; in short: as §1
[14] = Selectivity index, ratio of CC50 for human Huh7.5.1 cells to EC50 for ZIKV infected in human Huh7.5.1 cells; format: toxicity, cell-based; conditions: read-out: Ratio CC50/EC50; in short: as §2

Q: With CCN(CC)c1ccc(Oc2ccc(-c3[nH]c4cccc(F)c4c(=O)c3C)cc2F)cc1 as the molecule, how does the Activity (Hepatitis C virus [1]) read?
A: Dose-dependent effect

Q: What about the “Ratio EC50” value (Hepatitis C virus [2]) of the same molecule?
A: 200

Q: And the Activity (Homo sapiens)?
A: Dose-dependent effect

Q: What about the Activity [3] of the same molecule?
A: inactive

Q: And the EC50 [4]?
A: 333 nM

Q: What about the selectivity ratio [5] of the same molecule?
A: > 96

Q: What about the Activity (Hepatitis C virus [6]) of the same molecule?
A: Dose-dependent effect

Q: What about the CI (Hepatitis C virus [7]) of the same molecule?
A: >=10 - 50

Q: And the selectivity ratio [8]?
A: > 357

Q: And the selectivity ratio [9]?
A: > 8

Q: What about the inhibition (Huh7.5.1) of the same molecule?
A: Active

Q: And the Activity (Hepatitis C virus [10])?
A: Dose-dependent effect

Q: What about the EC50 [11] of the same molecule?
A: 60 nM

Q: And the selectivity ratio [12]?
A: > 7.5

Q: And the Activity (Hepatitis C virus [13])?
A: Dose-dependent effect

Q: And the selectivity ratio [14]?
A: > 125
